Source: ChEMBL document CHEMBL5058577, “EUbOPEN Chemogenomics Library 2 (Multiplex)” (2022)

Tested on: U2OS
Assay: Multiplex assay against U2OS
Format: toxicity, cell-based
Conditions: human
Outline: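 Phenotypes for tubulin, mitochondrial mass and membrane permeability are expressed as per cents of healthy-nucleus cells. Cells were stained live at seeding with Hoechst33342, BioTracker Green Microtubule Cytoskeleton Dye, MitoTracker Red and Annexin V Alexa Fluor 680, then imaged after compound addition on a CQ1 microscope at 37°C and 5% CO2. Machine-learning gating in CellPathfinder separated Hoechst high-intensity objects from normal cells, divided normal cells by nuclear state (healthy, pyknosed, fragmented) and divided pyknosed cells into mitotic or apoptotic.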

[1] = 12 h, 1 µM, compound concentration 1 uM, replicate 1
[2] = 12 h, 1 µM, compound concentration 1 uM, replicate 2
[3] = 12 h, 10 µM, compound concentration 10 uM, replicate 1
[4] = 12 h, 10 µM, compound concentration 10 uM, replicate 2
[5] = 24 h, 1 µM, compound concentration 1 uM, replicate 1
[6] = 24 h, 1 µM, compound concentration 1 uM, replicate 2
[7] = 24 h, 10 µM, compound concentration 10 uM, replicate 1
[8] = 24 h, 10 µM, compound concentration 10 uM, replicate 2
[9] = 48 h, 1 µM, compound concentration 1 uM, replicate 1
[10] = 48 h, 1 µM, compound concentration 1 uM, replicate 2
[11] = 48 h, 10 µM, compound concentration 10 uM, replicate 1
[12] = 48 h, 10 µM, compound concentration 10 uM, replicate 2

CN1C[C@H](C(=O)N[C@]2(C)O[C@@]3(O)[C@@H]4CCCN4C(=O)[C@H](Cc4ccccc4)N3C2=O)C[C@@H]2c3cccc4[nH]cc(c34)C[C@H]21.CS(=O)(=O)O [DIHYDROERGOTAMINE MESYLATE]
Population Apoptotic (%) [1]: 82%
Population Fragmented Nuclei (%) [1]: 24%
Population Healthy Nuclei (%) [1]: 65%
Population Hoechst High Intensity Objects (%) [1]: 1%
Population Membrane Permeable-Phenotype (%) [1]: 6%
Population Mitochondria Different-Phenotype (%) [1]: 2%
Population Mitotic Cells (%) [1]: 17%
Population Normal (%) [1]: 98%
Population Pyknosed Nuclei (%) [1]: 10%
Population Tubulin-Different-Phenotype (%) [1]: 2%
Total Cell Count [1]: 233
Population Apoptotic (%) [2]: 84%
Population Fragmented Nuclei (%) [2]: 23%
Population Healthy Nuclei (%) [2]: 63%
Population Membrane Permeable-Phenotype (%) [2]: 14%
Population Mitochondria Different-Phenotype (%) [2]: 1%
Population Mitotic Cells (%) [2]: 15%
Population Pyknosed Nuclei (%) [2]: 13%
Population Tubulin-Different-Phenotype (%) [2]: 7%
Total Cell Count [2]: 101
Population Apoptotic (%) [3]: 71%
Population Fragmented Nuclei (%) [3]: 19%
Population Healthy Nuclei (%) [3]: 73%
Population Hoechst High Intensity Objects (%) [3]: 2%
Population Membrane Permeable-Phenotype (%) [3]: 5%
Population Mitochondria Different-Phenotype (%) [3]: 1%
Population Mitotic Cells (%) [3]: 28%
Population Normal (%) [3]: 97%
Population Pyknosed Nuclei (%) [3]: 7%
Population Tubulin-Different-Phenotype (%) [3]: 3%
Total Cell Count [3]: 298
Population Apoptotic (%) [4]: 100%
Population Healthy Nuclei (%) [4]: 77%
Population Hoechst High Intensity Objects (%) [4]: 1%
Population Mitochondria Different-Phenotype (%) [4]: 0%
Population Mitotic Cells (%) [4]: 0%
Population Normal (%) [4]: 98%
Population Pyknosed Nuclei (%) [4]: 2%
Population Tubulin-Different-Phenotype (%) [4]: 0%
Total Cell Count [4]: 144
Population Apoptotic (%) [5]: 89%
Population Fragmented Nuclei (%) [5]: 23%
Population Healthy Nuclei (%) [5]: 67%
Population Hoechst High Intensity Objects (%) [5]: 0%
Population Membrane Permeable-Phenotype (%) [5]: 2%
Population Mitochondria Different-Phenotype (%) [5]: 0%
Population Mitotic Cells (%) [5]: 10%
Population Normal (%) [5]: 99%
Population Pyknosed Nuclei (%) [5]: 9%
Population Tubulin-Different-Phenotype (%) [5]: 2%
Total Cell Count [5]: 307
Population Apoptotic (%) [6]: 100%
Population Fragmented Nuclei (%) [6]: 21%
Population Healthy Nuclei (%) [6]: 65%
Population Hoechst High Intensity Objects (%) [6]: 1%
Population Membrane Permeable-Phenotype (%) [6]: 8%
Population Mitochondria Different-Phenotype (%) [6]: 2%
Population Mitotic Cells (%) [6]: 0%
Population Normal (%) [6]: 98%
Population Pyknosed Nuclei (%) [6]: 13%
Population Tubulin-Different-Phenotype (%) [6]: 4%
Total Cell Count [6]: 132
Population Apoptotic (%) [7]: 88%
Population Fragmented Nuclei (%) [7]: 18%
Population Healthy Nuclei (%) [7]: 73%
Population Hoechst High Intensity Objects (%) [7]: 1%
Population Membrane Permeable-Phenotype (%) [7]: 4%
Population Mitochondria Different-Phenotype (%) [7]: 2%
Population Mitotic Cells (%) [7]: 11%
Population Normal (%) [7]: 98%
Population Pyknosed Nuclei (%) [7]: 8%
Population Tubulin-Different-Phenotype (%) [7]: 2%
Total Cell Count [7]: 337
Population Apoptotic (%) [8]: 92%
Population Fragmented Nuclei (%) [8]: 16%
Population Healthy Nuclei (%) [8]: 75%
Population Mitotic Cells (%) [8]: 7%
Population Tubulin-Different-Phenotype (%) [8]: 1%
Total Cell Count [8]: 163
Population Apoptotic (%) [9]: 80%
Population Fragmented Nuclei (%) [9]: 14%
Population Healthy Nuclei (%) [9]: 78%
Population Hoechst High Intensity Objects (%) [9]: 2%
Population Membrane Permeable-Phenotype (%) [9]: 2%
Population Mitochondria Different-Phenotype (%) [9]: 2%
Population Mitotic Cells (%) [9]: 19%
Population Normal (%) [9]: 97%
Population Pyknosed Nuclei (%) [9]: 7%
Population Tubulin-Different-Phenotype (%) [9]: 1%
Total Cell Count [9]: 427
Population Apoptotic (%) [10]: 90%
Population Fragmented Nuclei (%) [10]: 11%
Population Healthy Nuclei (%) [10]: 76%
Population Hoechst High Intensity Objects (%) [10]: 1%
Population Membrane Permeable-Phenotype (%) [10]: 6%
Population Mitotic Cells (%) [10]: 10%
Population Normal (%) [10]: 98%
Population Pyknosed Nuclei (%) [10]: 11%
Population Tubulin-Different-Phenotype (%) [10]: 4%
Total Cell Count [10]: 173
Population Apoptotic (%) [11]: 95%
Population Fragmented Nuclei (%) [11]: 14%
Population Healthy Nuclei (%) [11]: 75%
Population Hoechst High Intensity Objects (%) [11]: 3%
Population Membrane Permeable-Phenotype (%) [11]: 7%
Population Mitochondria Different-Phenotype (%) [11]: 3%
Population Mitotic Cells (%) [11]: 4%
Population Normal (%) [11]: 96%
Population Pyknosed Nuclei (%) [11]: 9%
Population Tubulin-Different-Phenotype (%) [11]: 3%
Total Cell Count [11]: 452
Population Apoptotic (%) [12]: 100%
Population Fragmented Nuclei (%) [12]: 19%
Population Healthy Nuclei (%) [12]: 72%
Population Membrane Permeable-Phenotype (%) [12]: 3%
Population Mitochondria Different-Phenotype (%) [12]: 1%
Population Mitotic Cells (%) [12]: 0%
Population Pyknosed Nuclei (%) [12]: 8%
Population Tubulin-Different-Phenotype (%) [12]: 2%
Total Cell Count [12]: 217
